{"source": "ChEMBL document CHEMBL4765490", "about": "(J Med Chem, 2021)", "key": {"[1]": {"experiment": "Metabolic stability in human liver microsomes assessed as half life at 100 uM in presence of NADPH by LC-MS/MS analysis", "format": "ADME, Microsome", "summary_of_the_method": "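Stock in DMSO (1 mM) was diluted to a 100 μM working solution in 0.1 M phosphate buffer with 3.3 mM MgCl2. Microsomes (20 mg/mL) were primed with NADPH at 37 °C for 3 min, then dosed with compound. Samples were taken at 0, 5, 10, 15, 30, 45 and 60 min and stopped with cold acetonitrile containing internal standard. Protein was spun out before analysis.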"}, "[2]": {"experiment": "Inhibition of PKA (unknown origin) incubated for 30 mins using REBtide substrate by ADP-Glo assay", "design": "species or system Homo sapiens", "summary_of_the_method": "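ADP-Glo reagent was added for 40 min, then detection reagent for 30 min, and luminescence was read. Three experiments in duplicate; curves fitted as for GRK.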"}, "[3]": {"target": "G protein-coupled receptor kinase 6 (Homo sapiens) (UniProt P43250)", "sequence (P43250 whole entry, looked up)": "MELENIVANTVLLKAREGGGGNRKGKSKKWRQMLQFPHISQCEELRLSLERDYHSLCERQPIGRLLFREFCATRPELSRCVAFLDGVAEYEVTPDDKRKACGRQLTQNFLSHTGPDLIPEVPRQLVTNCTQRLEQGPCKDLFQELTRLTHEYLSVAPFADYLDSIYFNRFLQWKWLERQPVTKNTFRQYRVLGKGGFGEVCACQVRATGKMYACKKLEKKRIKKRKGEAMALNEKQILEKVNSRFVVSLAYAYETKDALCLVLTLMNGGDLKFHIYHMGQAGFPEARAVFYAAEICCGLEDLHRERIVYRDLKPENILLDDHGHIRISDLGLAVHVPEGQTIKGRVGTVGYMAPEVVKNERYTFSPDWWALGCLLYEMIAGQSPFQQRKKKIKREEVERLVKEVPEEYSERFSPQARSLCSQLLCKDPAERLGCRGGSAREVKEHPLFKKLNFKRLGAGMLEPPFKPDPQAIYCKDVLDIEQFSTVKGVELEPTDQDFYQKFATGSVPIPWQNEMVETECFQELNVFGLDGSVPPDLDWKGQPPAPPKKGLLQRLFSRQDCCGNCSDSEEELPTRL", "experiment": "Inhibition of GRK6 (unknown origin) at 1 uM relative to control"}, "[4]": {"target": "T1, Beta-adrenergic receptor kinase 1 (Bos taurus, UniProt P21146)", "T1 sequence (P21146 whole entry)": "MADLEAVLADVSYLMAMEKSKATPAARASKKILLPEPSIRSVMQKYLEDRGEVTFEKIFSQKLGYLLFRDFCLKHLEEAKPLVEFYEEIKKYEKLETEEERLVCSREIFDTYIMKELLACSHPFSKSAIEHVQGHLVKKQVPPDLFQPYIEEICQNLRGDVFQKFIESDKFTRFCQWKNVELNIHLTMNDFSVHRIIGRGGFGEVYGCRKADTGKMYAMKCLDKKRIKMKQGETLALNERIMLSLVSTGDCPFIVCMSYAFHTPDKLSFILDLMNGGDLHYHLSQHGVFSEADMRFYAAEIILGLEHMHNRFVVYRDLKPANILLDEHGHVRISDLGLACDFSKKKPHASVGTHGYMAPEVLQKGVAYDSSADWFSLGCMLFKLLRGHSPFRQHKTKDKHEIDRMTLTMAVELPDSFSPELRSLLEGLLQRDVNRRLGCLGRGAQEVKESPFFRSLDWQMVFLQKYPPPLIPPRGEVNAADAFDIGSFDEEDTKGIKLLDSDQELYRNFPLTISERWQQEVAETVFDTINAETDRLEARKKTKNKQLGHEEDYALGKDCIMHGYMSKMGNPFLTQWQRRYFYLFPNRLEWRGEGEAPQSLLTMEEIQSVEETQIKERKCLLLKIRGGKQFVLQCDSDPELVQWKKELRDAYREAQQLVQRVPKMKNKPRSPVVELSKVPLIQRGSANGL", "experiment": "Inhibition of bovine GRK2 using porcine brain tubulin as substrate incubated for 3 to 5 mins by [gamma32P]ATP based radiometric assay"}, "[5]": {"target": "T2, G protein-coupled receptor kinase 5 (Homo sapiens, UniProt P34947)", "experiment": "Covalent inhibition of GRK5 (unknown origin) using porcine brain tubulin as substrate by [gamma32P]ATP based radiometric assay"}, "[6]": {"target": "T3, G protein-coupled receptor kinase 3 (Homo sapiens) (UniProt P35626)", "T3 sequence (whole entry)": "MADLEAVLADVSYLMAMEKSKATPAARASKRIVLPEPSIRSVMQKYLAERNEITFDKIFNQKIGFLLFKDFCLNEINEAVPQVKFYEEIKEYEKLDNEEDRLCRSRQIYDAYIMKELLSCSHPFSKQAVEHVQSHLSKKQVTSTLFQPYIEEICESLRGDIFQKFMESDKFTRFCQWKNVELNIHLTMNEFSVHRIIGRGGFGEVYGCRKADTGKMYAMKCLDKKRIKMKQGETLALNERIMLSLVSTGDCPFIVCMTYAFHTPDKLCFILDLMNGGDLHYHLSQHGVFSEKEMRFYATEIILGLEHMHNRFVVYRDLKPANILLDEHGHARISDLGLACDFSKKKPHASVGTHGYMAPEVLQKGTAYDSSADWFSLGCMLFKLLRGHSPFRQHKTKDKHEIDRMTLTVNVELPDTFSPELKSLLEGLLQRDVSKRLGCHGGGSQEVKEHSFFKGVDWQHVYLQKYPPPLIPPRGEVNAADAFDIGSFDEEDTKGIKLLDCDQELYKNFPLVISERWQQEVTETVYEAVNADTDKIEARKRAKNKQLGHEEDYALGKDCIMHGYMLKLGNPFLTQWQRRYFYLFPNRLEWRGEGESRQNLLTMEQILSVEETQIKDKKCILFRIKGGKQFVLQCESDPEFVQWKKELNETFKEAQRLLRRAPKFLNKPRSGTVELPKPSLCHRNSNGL", "experiment": "Inhibition of GRK3 (unknown origin) at 1 uM relative to control", "conditions": "time 3-5 min"}, "[7]": {"target": "T2, G protein-coupled receptor kinase 5"}, "[8]": {"target": "T2, G protein-coupled receptor kinase 5", "experiment": "Inhibition of human GRK5 using porcine brain tubulin as substrate incubated for 3 to 5 mins by [gamma32P]ATP based radiometric assay"}, "[9]": {"experiment": "Thermodynamic solubility of compound in phosphate buffer at 6 pH by shake flask method", "format": "physicochemical", "conditions": "pH 6, read-out: Therm_solubility"}}, "data": [{"smiles": "Cc1[nH]c(/C=C2\\C(=O)Nc3ccc(C(=O)N[C@H](C)c4ccccc4)cc32)c(C)c1NC(=O)CCl", "note": "(mixture of isomers)", "values": [{"measurement": "t1/2", "setting": "[1]", "value": 13.3, "unit": "min"}, {"measurement": "IC50", "setting": "[2]", "value": "> 250", "unit": "µM"}]}, {"smiles": "Fc1ccc([C@@H]2CCNC[C@H]2COc2ccc3c(c2)OCO3)cc1", "note": "[PAROXETINE]", "values": [{"measurement": "IC50", "setting": "[2]", "value": 850, "unit": "µM"}]}, {"smiles": "Cc1[nH]c(/C=C2\\C(=O)Nc3ccc(C(=O)N[C@H](C)c4ccccc4)cc32)c(C)c1NC(=O)/C(C#N)=C/C(C)(C)C", "values": [{"measurement": "IC50", "setting": "[2]", "value": "> 250", "unit": "µM"}]}, {"smiles": "C#CCNC(=O)c1c(C)[nH]c(/C=C2\\C(=O)Nc3ccc(C(=O)N[C@H](C)c4ccccc4)cc32)c1C", "values": [{"measurement": "inhibition", "setting": "[3]", "value": 94, "unit": "%"}]}, {"smiles": "CCN(CC)CCNC(=O)c1c(C)[nH]c(/C=C2\\C(=O)Nc3ccc(C(=O)N[C@H](C)c4ccccc4)cc32)c1C", "values": [{"measurement": "IC50", "setting": "[2]", "value": "> 250", "unit": "µM"}]}, {"smiles": "C#CCCNC(=O)c1c(C)[nH]c(/C=C2\\C(=O)Nc3ccc(C(=O)N[C@H](C)c4ccccc4)cc32)c1C", "note": "(mixture of isomers)", "values": [{"measurement": "IC50", "setting": "[4]", "value": 130, "unit": "µM"}, {"measurement": "IC50", "setting": "[2]", "value": "> 250", "unit": "µM"}]}, {"smiles": "Cc1[nH]c(/C=C2\\C(=O)Nc3ccc(C(=O)N[C@H](C)c4ccccc4)cc32)c(C)c1NC(=O)CBr", "note": "(mixture of isomers)", "values": [{"measurement": "Ki", "setting": "[5]", "value": 0.11, "unit": "µM"}, {"measurement": "Ratio IC50", "setting": "Homo sapiens", "value": 5}, {"measurement": "inhibition", "setting": "[6]", "value": 21, "unit": "%"}, {"measurement": "inhibition", "setting": "[3]", "value": 97, "unit": "%"}, {"measurement": "IC50", "setting": "[2]", "value": "> 250", "unit": "µM"}, {"measurement": "Kinact", "setting": "[7]", "value": "> 1", "unit": "min⁻¹"}]}, {"smiles": "CC1=C(C(=O)Nc2ccc3[nH]ncc3c2)C(c2ccc(F)c(C(=O)NCc3ccccn3)c2)NC(=O)N1", "note": "(centres undefined)", "values": [{"measurement": "IC50", "setting": "[2]", "value": "> 250", "unit": "µM"}]}, {"smiles": "C=CCNC(=O)c1c(C)[nH]c(/C=C2\\C(=O)Nc3ccc(C(=O)N[C@H](C)c4ccccc4)cc32)c1C", "values": [{"measurement": "IC50", "setting": "[2]", "value": "> 250", "unit": "µM"}]}, {"smiles": "Cc1[nH]c(/C=C2\\C(=O)Nc3ccc(C(=O)N[C@H](C)c4ccccc4)cc32)c(C)c1NC(=O)C(O)CCl", "note": "(some centres undefined)", "values": [{"measurement": "IC50", "setting": "[2]", "value": "> 250", "unit": "µM"}]}, {"smiles": "C=CCCNC(=O)c1c(C)[nH]c(/C=C2\\C(=O)Nc3ccc(C(=O)N[C@H](C)c4ccccc4)cc32)c1C", "note": "(mixture of isomers)", "values": [{"measurement": "IC50", "setting": "[8]", "value": 1.94, "unit": "µM"}]}, {"smiles": "CCN(CC)CCNC(=O)c1c(C)[nH]c(/C=C2\\C(=O)Nc3ccc(F)cc32)c1C", "note": "(mixture of isomers) [SUNITINIB]", "values": [{"measurement": "solubility thermodynamic", "setting": "[9]", "value": 350, "unit": "µg/mL"}]}]}
